Data as given in the RNAGym collection of RNA variant scans (doi:10.1101/gad.245936.114).
This sample holds only a part of the variants without activity.

B1: tRNA (parent)
chain: CUCUCGGUAGCCAAGUUGGUUUAAGGCGCAAGACUUUAAUUUAUCACUACGAAAUCUUGAGAUCGGGCGUUCGACUCGCCCCCGGGAGAUUUUUUCCUCGAGCAA

Variants of: B1
Test: nonsense suppression (GFP-seq) (ratio to wild type); higher = more function; SUP4oc tRNA, yeast GFP reporter sort-seq
Procedure, shortened: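 Nonsense suppression (GFPSEQ) is the median GFP/RFP ratio of each sorting bin, weighted by the variant's estimated share of cells in that bin and expressed relative to the unmutated parent tRNA. Yeast strains carried genome-integrated variants of an ochre-suppressor tRNA from a library with ~3% random mutations, plus a galactose-driven GFP ochre reporter and RFP, and were grown in raffinose/galactose medium containing 80 mg/L adenine. Cells were sorted into GFP/RFP bins, each bin was Illumina-sequenced (phred ≥30), and variants were kept only with ≥100 reads and ≥30 cells.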

First: A13C G28A
Second: A13C G28U
The nonsense suppression of the first is higher: 1.08 for the first, 0.0283 for the second.

First: A13U C72G
Second: A14G G28U G78C
The nonsense suppression of the first is higher: 0.032 for the first, no more than 0.026 for the second.

First: A13U C81A
Second: A13U C81G
The nonsense suppression of the first is lower: no more than 0.026 for the first, 0.0578 for the second.

C11U G19U C64A and C12U A23C G78C cannot be ordered by nonsense suppression: no more than 0.026 for the first, no more than 0.026 for the second.

First: A13G G61C
Second: C12U G26U G84A
The nonsense suppression of the first is higher: 0.0301 for the first, no more than 0.026 for the second.

C12G U21A G59U and A14C G59C G85A cannot be ordered by nonsense suppression: no more than 0.026 for the first, no more than 0.026 for the second.

First: A13G C29A
Second: A14G G78A
The nonsense suppression of the first is higher: 0.03 for the first, 0.0272 for the second.

A14G A24C A31G C56G and A13C C27A G61C C75G cannot be ordered by nonsense suppression: no more than 0.026 for the first, no more than 0.026 for the second.

First: A13C U17C U22G G85A
Second: C12G G25C C75A
The nonsense suppression of the first is higher: 0.81 for the first, 0.482 for the second.

Going from C12G U16C A23G to A13C G61U A87C, the nonsense suppression falls from 0.207 to no more than 0.026.

First: C12U A31G G65A
Second: A13U A23U
The nonsense suppression of the first is lower: no more than 0.026 for the first, 0.0855 for the second.

First: C12U A13G U21A
Second: A14C U21G A23C G69A U70A
The nonsense suppression of the first is higher: 0.0262 for the first, no more than 0.026 for the second.

Going from C12U C29G U35A to C12A A24C, the nonsense suppression rises from no more than 0.026 to 0.035.

Going from C12A G25C C68G to A13C G25A, the nonsense suppression rises from no more than 0.026 to 0.0288.

First: A13C U17A A31G
Second: C12G A54G U57G A60U C77U
The nonsense suppression of the first is higher: 0.849 for the first, no more than 0.026 for the second.

First: C11U C75A
Second: A14U C27A G78C A87C
The nonsense suppression of the first is higher: 0.168 for the first, no more than 0.026 for the second.

First: A13G A31G
Second: A13U U21A U35C G84U
The nonsense suppression of the first is higher: 0.149 for the first, no more than 0.026 for the second.

A14C G65A and C11U G18U A60G cannot be ordered by nonsense suppression: no more than 0.026 for the first, no more than 0.026 for the second.

First: A13G C64G
Second: A14G C29U
The nonsense suppression of the first is lower: no more than 0.026 for the first, 0.0832 for the second.

A14G G19A A31U G66C A74C G78U and C12A A33G G67U cannot be ordered by nonsense suppression: no more than 0.026 for the first, no more than 0.026 for the second.

First: C12U A24U U71G
Second: A13U C83U
The nonsense suppression of the first is lower: no more than 0.026 for the first, 0.157 for the second.

Going from A13C A62G to A13U C64U, the nonsense suppression falls from 0.0702 to 0.0285.

Compared with A13C G61A, A13C A23G A31U is lower in nonsense suppression: 0.852 for the first, no more than 0.026 for the second.

Going from A13C G73U to A13C G73A, the nonsense suppression rises from 0.0412 to 0.394.

Compared with C12U G78U, C12U G78A is lower in nonsense suppression: 0.0326 for the first, 0.0268 for the second.

First: A13C G88A
Second: A13U G61C
The nonsense suppression of the first is lower: 0.0766 for the first, 0.191 for the second.

Going from A13U G61U to A13C G67A, the nonsense suppression falls from 0.447 to 0.0799.

C11U G18C U20G U76G and A14G U16G C64U cannot be ordered by nonsense suppression: no more than 0.026 for the first, no more than 0.026 for the second.

Going from A13C G18C U20G A31U to C11U G26A U63C, the nonsense suppression rises from 0.134 to 0.212.

Compared with A14G U17A G25A C29U U63G, A13C U16A is higher in nonsense suppression: no more than 0.026 for the first, 1.17 for the second.

First: A13C U16C
Second: C12U U35C
The nonsense suppression of the first is higher: 1.12 for the first, 0.0352 for the second.

First: A14G A60G
Second: A13C A89G
The nonsense suppression of the first is lower: 0.0456 for the first, 0.122 for the second.

Going from C12G G15A G19U to A13C U55C, the nonsense suppression rises from no more than 0.026 to 0.827.

Compared with A13U A74U, C11U G18A is lower in nonsense suppression: 0.051 for the first, no more than 0.026 for the second.

Compared with C12U A13C U20C A60C G85A, A13U A31G is higher in nonsense suppression: no more than 0.026 for the first, 1.22 for the second.

Going from A13U A31U to A14G A33G G69C, the nonsense suppression falls from 0.193 to no more than 0.026.

Going from C11U G19A G25A C29U G59A to A13U A54U, the nonsense suppression rises from no more than 0.026 to 0.728.

First: C12A A31G
Second: C12G U70A
The nonsense suppression of the first is higher: 0.0261 for the first, no more than 0.026 for the second.

Compared with A13U G67A, A13C C77U is lower in nonsense suppression: 0.0502 for the first, 0.0493 for the second.

Compared with A13U G32C C56G C75U, C12U G78U G84C is lower in nonsense suppression: 0.912 for the first, no more than 0.026 for the second.

A14C G59A U70G and A13C G18C G26U G61C cannot be ordered by nonsense suppression: no more than 0.026 for the first, no more than 0.026 for the second.

A13C C68G G88A and A14G G19C C29A C56A G88C cannot be ordered by nonsense suppression: no more than 0.026 for the first, no more than 0.026 for the second.

Going from A13G U21G to A13G U21C, the nonsense suppression rises from 0.026 to 0.211.

Going from C12U G28A to C12U G28U, the nonsense suppression falls from 0.51 to 0.0705.

Compared with C12U U21A A31G, A13G is lower in nonsense suppression: 0.214 for the first, 0.191 for the second.

Going from A13U to A13C, the nonsense suppression rises from 1.03 to 1.13.

Going from C11U U22C to A14C U16G U55C, the nonsense suppression falls from 0.0289 to no more than 0.026.

First: A14C A31G A74U C80G
Second: C12U C29U
The nonsense suppression of the first is lower: no more than 0.026 for the first, 0.206 for the second.

A13G C56G U71G and A13U U71A cannot be ordered by nonsense suppression: no more than 0.026 for the first, no more than 0.026 for the second.

Compared with C11U U70G C79A, A13C A30G is higher in nonsense suppression: no more than 0.026 for the first, 0.892 for the second.

First: A13C G84A
Second: A13C G84C
The nonsense suppression of the first is higher: 0.175 for the first, 0.0388 for the second.

Going from C11U G61C to C12U C82U, the nonsense suppression rises from 0.0829 to 0.32.

Compared with C12A C34U, A14G G19U A23G A30G C75U C82U is lower in nonsense suppression: 0.94 for the first, no more than 0.026 for the second.

First: A13C G18U G26A A31U
Second: A14G G61C
The nonsense suppression of the first is lower: no more than 0.026 for the first, 0.0278 for the second.

A14G G26A G66C and A14C G65C C80G A87C cannot be ordered by nonsense suppression: no more than 0.026 for the first, no more than 0.026 for the second.

Compared with A13C C75A, A13C C75G is higher in nonsense suppression: 1.09 for the first, 1.15 for the second.

Going from A13C C75U to A13U G65U, the nonsense suppression falls from 1.09 to 0.0575.

A13U G65A and A14U A60C G66A G67A cannot be ordered by nonsense suppression: no more than 0.026 for the first, no more than 0.026 for the second.

Compared with C12U G85U, C12U G85C is higher in nonsense suppression: 0.0919 for the first, 0.111 for the second.

Compared with A13U G15A, A14G U17A G59U is lower in nonsense suppression: 0.046 for the first, no more than 0.026 for the second.

First: A14G G86U
Second: C12U
The nonsense suppression of the first is lower: no more than 0.026 for the first, 0.773 for the second.

C12G A33U U55C C72A G73A U76C and A14G U57C U58A cannot be ordered by nonsense suppression: no more than 0.026 for the first, no more than 0.026 for the second.

A14C C82U and A13G C29G G61U U70G cannot be ordered by nonsense suppression: no more than 0.026 for the first, no more than 0.026 for the second.

Going from A13G C82A to A13C A33U, the nonsense suppression rises from no more than 0.026 to 0.0508.

Going from A13U U16G A33U to A13C G61U C68U, the nonsense suppression rises from 0.0384 to 0.414.

A13U A14C U35A A60C C72U and A14U A24U G26U C29G cannot be ordered by nonsense suppression: no more than 0.026 for the first, no more than 0.026 for the second.

First: A14G G18A U21C A30G A33G C79A C82A A89U
Second: C12U G25A G61C
The nonsense suppression of the first is lower: no more than 0.026 for the first, 0.823 for the second.

C12U G25C U57G C83G and C11U G28A A33G cannot be ordered by nonsense suppression: no more than 0.026 for the first, no more than 0.026 for the second.

First: C12U C81A
Second: A14U A23G A62U G84A
The nonsense suppression of the first is higher: 0.0405 for the first, no more than 0.026 for the second.

Going from C12U A33C C80G to A13U U76C, the nonsense suppression rises from no more than 0.026 to 0.836.

First: A14U A54C C68A G73C G84A
Second: C12U G19U U57C C77A A89U
The nonsense suppression of the first is higher: 0.202 for the first, no more than 0.026 for the second.

C12U A31G C77G and A14G A54G cannot be ordered by nonsense suppression: no more than 0.026 for the first, no more than 0.026 for the second.

First: C12U G25U
Second: C12U G25A
The nonsense suppression of the first is lower: 0.192 for the first, 1.19 for the second.

First: C12U G25C
Second: C12U U22G
The nonsense suppression of the first is lower: 0.184 for the first, 0.745 for the second.

A13G G67C C83G and A13G U21G C77G cannot be ordered by nonsense suppression: no more than 0.026 for the first, no more than 0.026 for the second.

C12U A13C U20A and C11U G66A cannot be ordered by nonsense suppression: no more than 0.026 for the first, no more than 0.026 for the second.

First: A13G U16G
Second: A13G U16A
The nonsense suppression of the first is higher: 0.207 for the first, 0.0391 for the second.

First: A13U G85A
Second: C12U C56U
The nonsense suppression of the first is higher: 1.2 for the first, no more than 0.026 for the second.

Compared with C12U C56G, C12U G84U is higher in nonsense suppression: no more than 0.026 for the first, 0.117 for the second.

Compared with A13U G78A, A13U G78U is higher in nonsense suppression: 0.179 for the first, 0.236 for the second.

First: A13U G78C
Second: C12U A23G
The nonsense suppression of the first is lower: 0.0621 for the first, 0.0776 for the second.

Going from A13U A54C G66A A74C G86A to A13C A60G, the nonsense suppression rises from no more than 0.026 to 0.392.

First: A13C A60C
Second: A13C A60U
The nonsense suppression of the first is lower: 0.29 for the first, 1.07 for the second.

For C12G C56G G65A A74U, the nonsense suppression was no more than 0.026.
